Test results: ChEMBL document CHEMBL1157813, “Novel irreversible fluorescent probes targeting the 18 kDa translocator protein: synthesis and biological characterization” (J Med Chem, 2010)
Active and inactive are the calls of the source. The calls are words filed in the database; no cut-off is given here.

Columns and labels:
Translocator protein [1] = biological target: T1, Translocator protein (Rattus norvegicus, UniProt P16257); assay: Displacement of [3H]Ro5-4864 from TSPO in rat kidney mitochondrial membrane; format: cell membranes
T1 sequence (P16257 whole entry, looked up): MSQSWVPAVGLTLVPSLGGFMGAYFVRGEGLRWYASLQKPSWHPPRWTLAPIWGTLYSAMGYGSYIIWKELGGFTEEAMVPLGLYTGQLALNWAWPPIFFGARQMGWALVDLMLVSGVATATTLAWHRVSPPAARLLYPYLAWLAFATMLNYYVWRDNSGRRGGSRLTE
Outline: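 IC50 and Ki taken from displacement curves. Bound radioactivity expressed as percent of specific binding. Triplicate determinations pooled from three independent experiments.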

[2] = biological target: Translocator protein (Homo sapiens) (UniProt P30536); assay: Irreversible binding affinity to TSPO in human U87MG cells at 100 to 500 nM after 20 mins in presence of 10 uM Ro5-4864; format: cell-based; details: U-87MG ATCC
Chain of Translocator protein (Homo sapiens) (P30536 whole entry): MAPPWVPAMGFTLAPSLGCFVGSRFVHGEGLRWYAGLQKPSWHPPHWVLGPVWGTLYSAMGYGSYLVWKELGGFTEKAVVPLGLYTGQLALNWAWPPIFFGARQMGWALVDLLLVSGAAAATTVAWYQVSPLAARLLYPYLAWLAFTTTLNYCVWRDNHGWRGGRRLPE
Outline: (§1)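 U87MG cells grown in RPMI 1640 with 10% FBS, seeded at 4 × 10^4 cells/well for 24 h. Some wells pretreated with 10 μM Ro 5-4864, then given probe (100, 250, 500 nM) for 20 or 90 min at 37 °C, 5% CO2. Four washes in medium with cysteine, then PBS. Fluorescence read at Ex 485/Em 535 nm. Mean ± SEM, at least three experiments in duplicate.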

[3] = biological target: Translocator protein (Rattus norvegicus) (UniProt P16257); assay: Displacement of [3H]Ro5-4864 from TSPO in rat kidney mitochondrial membrane at 1 to 1000 nM; format: cell membranes; details: TDE = time-dependent effect
Chain of Translocator protein (Rattus norvegicus) (P16257 whole entry, looked up): as the sequence (P16257 whole entry, looked up) above
Outline: (§2)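 Rat kidney membranes preincubated with ligand (1 nM to 1 μM) for 0, 10, 30, 60, 90 or 180 min in binding buffer. Stopped with ice-cold 50 mM Tris/HCl pH 7.4, centrifuged 13000g 15 min at 4 °C, pellets washed twice. Residual [3H]Ro 5-4864 binding then measured at 65 μg protein/tube. ln B/B0 plotted against time. Kd and K2 taken from a 1/Kobs vs 1/[D] plot. Duplicates, three experiments.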

[4] = biological target: Translocator protein (Rattus norvegicus) (UniProt P16257); assay: Displacement of [3H]Ro5-4864 from TSPO in rat kidney mitochondrial membrane after 180 mins; format: cell membranes; outline: as §2
Translocator protein [5] = biological target: T1, Translocator protein; assay: Irreversible binding affinity to TSPO in rat kidney mitochondrial membrane; format: cell membranes; outline: as §2
[6] = biological target: Translocator protein (Homo sapiens) (UniProt P30536); assay: Irreversible binding affinity to TSPO in human U87MG cells at 100 to 500 nM after 90 mins in presence of 10 uM Ro5-4864; format: cell-based; details: U-87MG ATCC; outline: as §1

| SMILES | IC50 (Translocator protein [1]) [nM] | Ki (Translocator protein [1]) [nM] | Activity [2] | Activity [3] | Activity [4] | Kd (Translocator protein [5]) [nM] | Activity [6] |
| --- | --- | --- | --- | --- | --- | --- | --- |
| O=C(NCCCCCCNc1ccc([N+](=O)[O-])c2nonc12)C(=O)c1c(-c2ccccc2)[nH]c2ccc(N=C=S)cc12 | 42.2 | 37.6 | inactive | tde | Dose-dependent effect | 8.31 | Active |
| CCCCCCN(CCCCCC)C(=O)C(=O)c1c(-c2ccccc2)[nH]c2ccc(N=C=S)cc12 | 59.7 | 49.5 | – | tde | Dose-dependent effect | 5.07 | – |
| CCCN(CCC)C(=O)C(=O)c1c(-c2ccccc2)[nH]c2ccc(N=C=S)cc12 | 45.6 | 37.9 | – | tde | Dose-dependent effect | 3.17 | – |
